The values below come from publication PMC2292216 (The Journal of Experimental Medicine, 2008).

Some results are limits rather than exact numbers.

For assay [1], the target named is T1, BLT2 (Homo sapiens, UniProt Q9NPC1).
T1 sequence (Q9NPC1 1-358): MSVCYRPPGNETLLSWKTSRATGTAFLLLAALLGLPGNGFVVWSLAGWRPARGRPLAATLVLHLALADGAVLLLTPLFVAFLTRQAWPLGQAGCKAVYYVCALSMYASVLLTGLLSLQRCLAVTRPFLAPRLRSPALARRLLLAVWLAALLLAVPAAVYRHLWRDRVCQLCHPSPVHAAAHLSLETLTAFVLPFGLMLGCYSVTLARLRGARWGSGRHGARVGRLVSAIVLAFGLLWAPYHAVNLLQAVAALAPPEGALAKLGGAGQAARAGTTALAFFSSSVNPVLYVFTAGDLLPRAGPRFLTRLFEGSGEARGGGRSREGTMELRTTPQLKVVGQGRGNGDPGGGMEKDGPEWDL
The following applies: cited from earlier work.

A further assay concerns mouse BMMCs. Nature of the assay: Chemotaxis. The class given is cell-based. The method, boiled down:
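BMMCs from WT, BLT1-KO and BLT2-KO mice (knockouts backcrossed to BALB/c for 10 generations) grown in RPMI 1640 with 10% fetal calf serum, 0.1 mM nonessential amino acids and 50% WEHI-3 cell-conditioned medium; maturation checked by flow cytometry. Migration toward test compound measured; stem cell factor (via c-kit) as positive control.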

In assay [2] the target is T2, human BLT1 (Homo sapiens, UniProt Q15722). Nature of the assay: Intracellular calcium mobilization in CHO-BLT1 cells. The class given is cell-based. The following applies: concentrations as high as 3.3 μM.
T2 sequence (Q15722 whole entry): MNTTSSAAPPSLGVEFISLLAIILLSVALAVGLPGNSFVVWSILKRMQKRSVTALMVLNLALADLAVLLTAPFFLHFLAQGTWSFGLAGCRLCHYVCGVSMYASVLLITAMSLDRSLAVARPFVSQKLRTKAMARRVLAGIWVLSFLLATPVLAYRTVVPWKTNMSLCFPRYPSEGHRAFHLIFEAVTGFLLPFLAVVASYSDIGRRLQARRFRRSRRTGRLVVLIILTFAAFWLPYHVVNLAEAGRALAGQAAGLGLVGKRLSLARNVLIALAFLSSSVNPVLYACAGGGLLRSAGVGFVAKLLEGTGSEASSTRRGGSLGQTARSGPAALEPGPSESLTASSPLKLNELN
The target in assay [3] is T1, BLT2. Nature of the assay: [3H]LTB4 displacement assay, membrane preparations of CHO-BLT2 cells. The class given is binding.
For the next assay, the target named is T3, mouse BLT2 (Mus musculus, UniProt Q9JJL9).
T3 sequence (Q9JJL9 1-360): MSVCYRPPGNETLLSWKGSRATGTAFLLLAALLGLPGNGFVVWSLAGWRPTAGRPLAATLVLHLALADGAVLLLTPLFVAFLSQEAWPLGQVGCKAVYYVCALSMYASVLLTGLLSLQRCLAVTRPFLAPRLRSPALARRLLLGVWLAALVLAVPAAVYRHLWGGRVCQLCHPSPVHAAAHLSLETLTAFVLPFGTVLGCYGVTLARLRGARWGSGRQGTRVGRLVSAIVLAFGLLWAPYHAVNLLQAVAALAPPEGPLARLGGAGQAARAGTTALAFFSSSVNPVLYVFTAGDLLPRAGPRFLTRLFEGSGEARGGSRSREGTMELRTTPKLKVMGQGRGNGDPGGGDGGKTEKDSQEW
Nature of the assay: IP accumulation assay in cells cotransfected with mouse BLT2 and G14. The class given is cell-based.

Assay [4] concerns the target T2, human BLT1. Nature of the assay: Boyden chamber chemotaxis assay of CHO-BLT1 cells. The class given is cell-based.
Another assay deals with platelets. Nature of the assay: Platelet aggregation. Format: cell-based. The following applies: unpublished data.
Assay [5] deals with T2, human BLT1. Nature of the assay: cAMP assay. The following applies: CHO-BLT1 cells, 50 μM forskolin. The class given is cell-based.
In assay [6] the target is T1, BLT2. Nature of the assay: cAMP assay. Format: cell-based.
Assay [7] has as its target T1, BLT2. Nature of the assay: Boyden chamber chemotaxis assay of CHO-BLT2 cells. Format: cell-based. The following applies: for concentration required for maximal chemotaxis: Boyden chamber.
For assay [8], the target named is T1, BLT2. Nature of the assay: IP accumulation assay in COS-7 cells coexpressing BLT2 and G14. The class given is cell-based.
The target of assay [9] is T1, BLT2. Nature of the assay: Cytosensor microphysiometer assay in CHO-BLT2 cells. Format: cell-based. The method, boiled down: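 CHO cells stably expressing BLT2, with BLT1 and mock transfectants alongside. Proton flux recorded by cytosensor microphysiometer on exposure to lipid extracts from rat, mouse or platelet sources, or to 1-min RP-HPLC fractions (MeOH/H2O/AcOH 70:30:0.01). ATP served as control for endogenous purinergic receptors.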

As for `CCCCC/C=C\C[C@H](O)/C=C/C=C\C/C=C\CCCC(=O)O` [12-HETE], the “agonist activity at BLT2” value at BLT2 [1] is given as “weak agonists”.
Consider `CCCCC[C@H](O)/C=C/C=C/C/C=C\CCCC(=O)O` [12-HHT, 12(S)-hydroxyheptadeca-5Z, 8E, 10E–trienoic acid], for which the “migration of BMMCs” value in the assay with mouse BMMCs (BMMCs from BLT1-KO mice) and in the assay with mouse BMMCs (BMMCs from WT mice) was “migrated in response to 12-HHT” in each case. In addition, the calcium mobilization entry on human BLT1 [2] is recorded as “failed to induce calcium mobilization”. The 50% inhibitory concentration (IC50) at BLT2 [3] came out at 2.8 nM; against BLT2 [6] it was 1 nM. Further, on mouse BLT2, the “activation of mouse BLT2 by IP accumulation” value is recorded as “activated mouse BLT2”. Further, the chemotaxis result at human BLT1 [4] is recorded as “failed to induce chemotaxis”. In addition, the “agonistic activity in platelet aggregation” value in the assay with platelets was “did not display agonistic activity”. Besides, the adenylyl cyclase inhibition entry on human BLT1 [5] is “had no effect”. Besides, the “concentration required for maximal chemotaxis” value at BLT2 [7] is listed as 30 nM. Besides, the midpoint of the response on BLT2 [8], the EC50, lay at 5.4 nM. Further, the “activation of BLT2 in the cytosensor assay” value at BLT2 [9] was “able to activate BLT2”.
On to `CCCCC[C@H](O)/C=C/C=C\C/C=C\C/C=C\CCCC(=O)O` [15-HETE], for which the “agonist activity at BLT2” value at BLT2 [1] was “weak agonists”.
As to `CCCCC/C=C\C[C@@H](O)/C=C/C=C/C=C\[C@@H](O)CCCC(=O)O` [LTB4, 5(S), 12(R)-dihydroxy-6, 14-cis-8, 10-trans-eicosatetraenoic acid], the “migration of BMMCs” value in the assay on mouse BMMCs (BMMCs from BLT2-KO mice) and with mouse BMMCs (BMMCs from WT mice) was “migrated in response to LTB4” each time. The “concentration required for maximal chemotaxis” value on BLT2 [7] is > 1,000 nM.
Regarding “SCF: stem cell factor, positive control inducing chemotaxis through the c-kit receptor”, the “migration of BMMCs” value with mouse BMMCs (BMMCs from BLT1-KO mice), with mouse BMMCs (BMMCs from BLT2-KO mice) and with mouse BMMCs (BMMCs from WT mice) was “induced robust chemotaxis” each time.
For pertussis toxin, the “effect of pretreatment on 12-HHT-dependent adenylyl cyclase inhibition” value on BLT2 [6] (CHO-BLT2 cells, pretreatment) is reported as “completely blocked”. Also, the “effect of pretreatment on 12-HHT-induced chemotaxis” value on BLT2 [7] (pretreatment) is reported as “completely abolished”.
